Reference: ChEMBL document CHEMBL1275417, “Biological activities of novel gyrase inhibitors of the aminocoumarin class” (Antimicrob Agents Chemother, 2008)
In brackets after ≈: the same amount, converted by molar mass. Activity calls are given as the source filed them. No cut-off for these calls is given here.

Columns and labels:
[1] = molecular target: DNA gyrase (Escherichia coli); assay: Inhibition of Escherichia coli JM109 DNA gyrase assessed as DNA triple helix formation by supercoiling assay
Klebsiella pneumoniae = assay: Antibacterial activity against Klebsiella pneumoniae ATCC 27736 by broth microdilution method; assay type: functional
Staphylococcus aureus [2] = assay: Antibacterial activity against Staphylococcus aureus 80CR5 by broth microdilution method; assay type: functional
Enterococcus faecium = assay: Antibacterial activity against Enterococcus faecium ATCC 19434 by broth microdilution method; assay type: functional
Streptococcus pneumoniae [3] = assay: Antibacterial activity against Streptococcus pneumoniae SL336-T by broth microdilution method; assay type: functional
Streptococcus pneumoniae [4] = assay: Antibacterial activity against Streptococcus pneumoniae ATCC 49619 by broth microdilution method; assay type: functional
Staphylococcus aureus [5] = assay: Antibacterial activity against Staphylococcus aureus ATCC 43300 by broth microdilution method; assay type: functional
Pseudomonas aeruginosa [6] = assay: Antibacterial activity against Pseudomonas aeruginosa K799/61 by broth microdilution method; assay type: functional
[7] = molecular target: DNA gyrase subunit A (Escherichia coli K-12) (UniProt P0AES4); assay: Inhibition of Escherichia coli K-12 DNA gyrase A expressed in Escherichia coli DC2 assessed as compound concentration required for => 4-fold induction of luxCDABE operon by reported gene assay
Procedure, shortened: (§1)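 E. coli DC2 carrying a gyrA or sulA promoter–luxCDABE (Photorhabdus) fusion plasmid. Grown overnight at 37°C in LB with 2 μg/ml tetracycline, then diluted 1:100 in LB without tetracycline and precultured 1.5 h at 37°C. Compounds were added from DMSO stocks to 1% final DMSO and incubated 5 h at 37°C. Bioluminescence was divided by A595, and induction factor is the treated/untreated ratio. The value is the lowest test concentration giving ≥4-fold induction.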

Pseudomonas aeruginosa [8] = assay: Antibacterial activity against Pseudomonas aeruginosa ATCC 27853 by broth microdilution method; assay type: functional
Escherichia coli [9] = assay: Antibacterial activity against Escherichia coli UB1005 by broth microdilution method; assay type: functional
Escherichia coli [10] = assay: Antibacterial activity against Escherichia coli DC2 by broth microdilution method; assay type: functional
Escherichia coli [11] = assay: Antibacterial activity against Escherichia coli ATCC 25922 by broth microdilution method; assay type: functional
Staphylococcus aureus [12] = assay: Antibacterial activity against Staphylococcus aureus ATCC 29213 by broth microdilution method; assay type: functional
Enterococcus faecalis = assay: Antibacterial activity against Enterococcus faecalis ATCC 29212 by broth microdilution method; assay type: functional
Pseudomonas aeruginosa [13] = assay: Antibacterial activity against Pseudomonas aeruginosa K799/WT by broth microdilution method; assay type: functional
[14] = molecular target: T1, Cell division inhibitor SulA (Escherichia coli K-12) (UniProt P0AFZ5); assay: Inhibition of Escherichia coli K-12 DNA sulA expressed in Escherichia coli DC2 assessed as compound concentration required for => 4-fold induction of luxCDABE operon by reported gene assay
T1 sequence (whole entry): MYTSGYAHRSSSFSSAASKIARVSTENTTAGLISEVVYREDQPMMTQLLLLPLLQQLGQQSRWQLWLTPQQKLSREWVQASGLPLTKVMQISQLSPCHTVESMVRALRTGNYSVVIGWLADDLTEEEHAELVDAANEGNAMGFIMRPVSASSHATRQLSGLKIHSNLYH
Procedure, shortened: as §1

Streptococcus pneumoniae [15] = assay: Antibacterial activity against Streptococcus pneumoniae TUPELO by broth microdilution method; assay type: functional
DNA gyrase subunit B = DNA gyrase subunit B (Escherichia coli, UniProt P0AES6); assay: Inhibition of Escherichia coli JM109 DNA gyrase subunit B assessed as ATP hydrolysis by ATPase assay

Compound | IC50 [1] [nM] | MIC (Klebsiella pneumoniae) [µg/mL] | MIC (Staphylococcus aureus [2]) [µg/mL] | MIC (Enterococcus faecium) [µg/mL] | MIC (Streptococcus pneumoniae [3]) [µg/mL] | MIC (Streptococcus pneumoniae [4]) [µg/mL] | MIC (Staphylococcus aureus [5]) [µg/mL] | MIC (Pseudomonas aeruginosa [6]) [µg/mL] | Activity [7] [µM] | MIC (Pseudomonas aeruginosa [8]) [µg/mL] | MIC (Escherichia coli [9]) [µg/mL] | MIC (Escherichia coli [10]) [µg/mL] | MIC (Escherichia coli [11]) [µg/mL] | MIC (Staphylococcus aureus [12]) [µg/mL] | MIC (Enterococcus faecalis) [µg/mL] | MIC (Pseudomonas aeruginosa [13]) [µg/mL] | Activity [14] | MIC (Streptococcus pneumoniae [15]) [µg/mL] | IC50 (DNA gyrase subunit B) [nM]
COc1cc(C(=O)Nc2c(O)c3ccc(O[C@@H]4OC(C)(C)[C@H](OC)[C@@H](OC(=O)c5ccc(C)[nH]5)[C@H]4O)c(C)c3oc2=O)ccc1O | 25 | > 32 | > 32 | > 32 | 2 (≈ 3.13 µM) | 1 (≈ 1.57 µM) | 0.25 (≈ 0.391 µM) | 2 (≈ 3.13 µM) | 12.5 | > 32 | > 32 | 16 (≈ 25.1 µM) | > 32 | ≤ 0.06 | 8 (≈ 12.5 µM) | > 32 | 12.5 µM | 4 (≈ 6.26 µM) | 86
CO[C@@H]1[C@@H](OC(=O)c2ccc(C)[nH]2)[C@@H](O)[C@H](Oc2ccc3c(O)c(NC(=O)c4cc(C)c(O)c(C)c4)c(=O)oc3c2)OC1(C)C | 120 | > 32 | > 32 | > 32 | 16 (≈ 25.7 µM) | 8 (≈ 12.8 µM) | 4 (≈ 6.42 µM) | 8 (≈ 12.8 µM) | > 100 | > 32 | > 32 | > 32 | > 32 | 4 (≈ 6.42 µM) | 16 (≈ 25.7 µM) | > 32 | inactive | 16 (≈ 25.7 µM) | 229
CO[C@@H]1[C@@H](OC(=O)c2ccc(C)[nH]2)[C@@H](O)[C@H](Oc2ccc3c(O)c(NC(=O)c4cc(C)c(O)c(C)c4)c(=O)oc3c2Cl)OC1(C)C | 17 | > 32 | 32 (≈ 48.7 µM) | > 32 | 8 (≈ 12.2 µM) | 4 (≈ 6.09 µM) | 0.25 (≈ 0.38 µM) | 1 (≈ 1.52 µM) | 13 | > 32 | > 32 | 16 (≈ 24.4 µM) | > 32 | 0.125 (≈ 0.19 µM) | 16 (≈ 24.4 µM) | > 32 | 6.3 µM | 8 (≈ 12.2 µM) | 65
CO[C@@H]1[C@@H](OC(=O)c2ccc(C)[nH]2)[C@@H](O)[C@H](Oc2ccc3c(O)c(NC(=O)c4ccc(N)c(C)c4)c(=O)oc3c2C)OC1(C)C | 44 | > 32 | > 32 | > 32 | 4 (≈ 6.43 µM) | 4 (≈ 6.43 µM) | 1 (≈ 1.61 µM) | 4 (≈ 6.43 µM) | 25 | > 32 | > 32 | > 32 | > 32 | 1 (≈ 1.61 µM) | 8 (≈ 12.9 µM) | > 32 | 50 µM | 4 (≈ 6.43 µM) | 152

More lines, in order of falling IC50 [1], values ahead:

IC50 [1] [nM] | MIC (Klebsiella pneumoniae) [µg/mL] | MIC (Staphylococcus aureus [2]) [µg/mL] | MIC (Enterococcus faecium) [µg/mL] | MIC (Streptococcus pneumoniae [3]) [µg/mL] | MIC (Streptococcus pneumoniae [4]) [µg/mL] | MIC (Staphylococcus aureus [5]) [µg/mL] | MIC (Pseudomonas aeruginosa [6]) [µg/mL] | Activity [7] [µM] | MIC (Pseudomonas aeruginosa [8]) [µg/mL] | MIC (Escherichia coli [9]) [µg/mL] | MIC (Escherichia coli [10]) [µg/mL] | MIC (Escherichia coli [11]) [µg/mL] | MIC (Staphylococcus aureus [12]) [µg/mL] | MIC (Enterococcus faecalis) [µg/mL] | MIC (Pseudomonas aeruginosa [13]) [µg/mL] | Activity [14] | MIC (Streptococcus pneumoniae [15]) [µg/mL] | IC50 (DNA gyrase subunit B) [nM] | Compound
43 | > 32 | > 32 | > 32 | 8 (≈ 11.7 µM) | 8 (≈ 11.7 µM) | 0.5 (≈ 0.73 µM) | 2 (≈ 2.92 µM) | 6.3 | > 32 | > 32 | 16 (≈ 23.4 µM) | > 32 | 0.5 (≈ 0.73 µM) | 32 (≈ 46.7 µM) | > 32 | 3.1 µM | 16 (≈ 23.4 µM) | 263 | COc1cc(/C=C/C(=O)Nc2c(O)c3ccc(O[C@@H]4OC(C)(C)[C@H](OC)[C@@H](OC(=O)c5ccc(C)[nH]5)[C@H]4O)c(Cl)c3oc2=O)ccc1O
34 | > 32 | 16 (≈ 24.7 µM) | > 32 | 2 (≈ 3.08 µM) | 1 (≈ 1.54 µM) | ≤ 0.06 | 0.5 (≈ 0.771 µM) | 1.6 | > 32 | > 32 | 8 (≈ 12.3 µM) | > 32 | ≤ 0.06 | 8 (≈ 12.3 µM) | > 32 | 3.1 µM | 2 (≈ 3.08 µM) | 116 | C=CCc1cc(C(=O)Nc2c(O)c3ccc(O[C@@H]4OC(C)(C)[C@H](OC)[C@@H](OC(=O)c5ccc(C)[nH]5)[C@H]4O)c(C)c3oc2=O)ccc1O
34 | > 32 | > 32 | > 32 | 16 (≈ 25 µM) | 8 (≈ 12.5 µM) | 1 (≈ 1.56 µM) | 4 (≈ 6.26 µM) | 6.3 | > 32 | > 32 | 32 (≈ 50.1 µM) | > 32 | 0.25 (≈ 0.391 µM) | 16 (≈ 25 µM) | > 32 | 3.1 µM | 16 (≈ 25 µM) | 90 | CO[C@@H]1[C@@H](OC(=O)c2ccc(C)[nH]2)[C@@H](O)[C@H](Oc2ccc3c(O)c(NC(=O)/C=C/c4ccccc4)c(=O)oc3c2Cl)OC1(C)C
20 | > 32 | 32 (≈ 48.6 µM) | > 32 | 4 (≈ 6.07 µM) | 2 (≈ 3.03 µM) | 0.25 (≈ 0.379 µM) | 2 (≈ 3.03 µM) | 3.1 | > 32 | > 32 | 8 (≈ 12.1 µM) | > 32 | 0.125 (≈ 0.19 µM) | 32 (≈ 48.6 µM) | > 32 | 12.5 µM | 16 (≈ 24.3 µM) | 84 | CO[C@@H]1[C@@H](OC(=O)c2ccc(C)[nH]2)[C@@H](O)[C@H](Oc2ccc3c(O)c(NC(=O)c4ccc(SC)cc4)c(=O)oc3c2Cl)OC1(C)C
19 | > 32 | 32 (≈ 49.2 µM) | > 32 | 2 (≈ 3.07 µM) | 2 (≈ 3.07 µM) | ≤ 0.06 | 0.5 (≈ 0.768 µM) | 3.1 | > 32 | > 32 | 8 (≈ 12.3 µM) | > 32 | ≤ 0.06 | 16 (≈ 24.6 µM) | > 32 | 1.6 µM | 4 (≈ 6.15 µM) | 84 | CCCc1cc(C(=O)Nc2c(O)c3ccc(O[C@@H]4OC(C)(C)[C@H](OC)[C@@H](OC(=O)c5ccc(C)[nH]5)[C@H]4O)c(C)c3oc2=O)ccc1O
